{"data": "Experimental data collected from several papers", "SLC18A3": "Vesicular acetylcholine transporter (SLC18A3, Homo sapiens, UniProt Q16572)", "BMX": "Cytoplasmic tyrosine-protein kinase BMX (BMX, Homo sapiens, UniProt P51813)", "OPRK1": "Kappa-type opioid receptor (OPRK1, Homo sapiens, UniProt P41145)", "SIGMAR1": "Sigma non-opioid intracellular receptor 1 (SIGMAR1, Homo sapiens, UniProt Q99720)", "HTR2A": "5-hydroxytryptamine receptor 2A (HTR2A, Homo sapiens, UniProt P28223)"}
{"Compound": "O=C(c1ccc(F)cc1)C1CCN(C2Cc3c(cccc3OCCF)CC2O)CC1 (single isomer, unassigned; (-))", "target": "SLC18A3", "effect on": "ligand displacement", "method": "radioligand", "Ki [µM]": 0.00698}
{"Compound": "N[C@@H](C[C@]1(C(=O)O)C[C@H]2OC[C@@H](O)[C@@H](O)[C@H]2O1)C(=O)O", "target": "Glutamate receptor ionotropic, kainate 2 (Grik2, Rattus norvegicus, UniProt P42260, Y443F)", "effect on": "ligand displacement", "method": "radioligand", "Ki [µM]": 0.895}
{"Compound": "Cn1cc(-c2cccc(N3CCc4c(sc5c4CC(C)(C)C5)C3=O)c2CO)cc(Nc2ccncn2)c1=O", "target": "BMX", "effect on": "enzyme activity", "action": "inhibitor", "method": "FRET", "Ki [µM]": "> 3.33"}
{"Compound": "[C-]#[O+]", "target": "cooS2 (Carboxydothermus hydrogenoformans, UniProt Q9F8A8)", "effect on": "enzyme activity", "action": "inhibitor", "Ki [µM]": 5.4}
{"Compound": "CCCN1CCC[C@@H]2Cc3n[nH]cc3C[C@H]21", "target": "SLC18A3", "effect on": "ligand displacement", "method": "radioligand", "Ki [µM]": "> 1"}
{"Compound": "CCCC[C@@H](NC(=O)[C@@H](N)Cc1c(C)cc(O)cc1C)C(=O)NCC(=O)N[C@@H](Cc1ccc(F)cc1)C(=O)N(C)CCC[C@@]1(c2ccc(F)cc2)OCc2cc(C#N)ccc21", "target": "OPRK1", "effect on": "cell-free assay", "Ki [µM]": 0.003}
{"Compound": "COc1cc2c(cc1OC)CN(CCc1ccc(NC(=O)c3cccc4c(=O)c5cccc(OC)c5[nH]c34)cc1)CC2", "target": "SIGMAR1", "effect on": "ligand displacement", "method": "radioligand", "Ki [µM]": "> 10"}
{"Compound": "Fc1ccc2c(C3CCCNC3)noc2c1 (racemic)", "target": "HTR2A", "effect on": "ligand displacement", "method": "radioligand", "setting": "cell membranes", "Ki [µM]": 0.284}
{"Compound": "CN(C)CCCC1(c2ccc(F)cc2)OCc2cc(C#N)ccc21 (stereo not shown)", "target": "SIGMAR1", "effect on": "ligand displacement", "method": "radioligand", "Ki [µM]": 0.182}
{"Compound": "Cc1cc(O)cc(C)c1C[C@H](N)C(=O)N1CCc2ccc(Cc3cccc(N)c3)cc2C1", "target": "OPRK1", "effect on": "ligand displacement", "method": "radioligand", "setting": "cell membranes", "Ki [µM]": 0.028}
{"Compound": "O=C(CN1CCC(CN2Cc3ccccc3C2=O)CC1)c1ccc(F)cc1", "target": "SIGMAR1", "effect on": "ligand displacement", "method": "radioligand", "Ki [µM]": 1.74}
{"Compound": "CNC(=O)[C@H]1[Se][C@@H](n2cnc3c(NCc4cccc(Cl)c4)nc(Cl)nc32)[C@H](O)[C@@H]1O", "target": "Adenosine receptor A2a (ADORA2A, Homo sapiens, UniProt P29274)", "effect on": "ligand displacement", "method": "radioligand", "setting": "cell membranes", "Ki [µM]": "~0.2"}
{"Compound": "OCCOCCN1CCN(C(c2ccccc2)c2ccc(Cl)cc2)CC1 (stereo not shown)", "target": "SIGMAR1", "effect on": "ligand displacement", "method": "radioligand", "Ki [µM]": 0.437}
{"Compound": "Cc1nc2n(c(=O)c1CCN(C)CCc1c[nH]c3ccccc13)CCCC2", "target": "HTR2A", "effect on": "ligand displacement", "method": "radioligand", "setting": "cell membranes", "Ki [µM]": 0.237}
{"Compound": "Cc1cccc(Cc2ccc3c(c2)CN(C(=O)[C@@H](N)Cc2c(C)cc(O)cc2C)CC3)c1", "target": "OPRK1", "effect on": "ligand displacement", "method": "radioligand", "setting": "cell membranes", "Ki [µM]": 0.0027}
{"Compound": "CN(CCCN1c2ccccc2CCc2ccccc21)CC(=O)c1ccc(Cl)cc1", "target": "SIGMAR1", "effect on": "ligand displacement", "method": "radioligand", "Ki [µM]": 7.09}
{"Compound": "Cn1cc(-c2cc(F)cc(N3CCn4c(cc5c4CCCC5)C3=O)c2CO)cc(Nc2ccc(N3CCN(C4COC4)CC3)cn2)c1=O", "target": "BMX", "effect on": "enzyme activity", "action": "inhibitor", "method": "FRET", "Ki [µM]": 0.0832}
{"Compound": "CN1CCN(CCc2ccc(Cl)c(Cl)c2)CC1", "target": "SIGMAR1", "effect on": "ligand displacement", "method": "radioligand", "Ki [µM]": 0.00948}
{"Compound": "CCOC(=O)C(CC)(CCCSC)NC(=O)c1ccc(C2CC2)c(Cc2ccc(F)cc2)n1 (stereo not shown)", "target": "Cannabinoid receptor 1 (CNR1, Homo sapiens, UniProt P21554)", "effect on": "ligand displacement", "method": "radioligand", "setting": "cell membranes", "Ki [µM]": 0.0085}
